{"source": "ChEMBL document CHEMBL4813970", "about": "“Design, synthesis and evaluation of novel dimethylamino chalcone-O-alkylamines derivatives as potential multifunctional agents against Alzheimer's disease” (Eur J Med Chem, 2021)", "key": {"[1]": {"experiment": "Antioxidant activity of compound assessed as trolox equivalent antioxidant capacity by ORAC-FL assay", "assay_type": "functional"}, "PC-12 [2]": {"tested_on": "PC-12", "experiment": "Neuroprotective activity against H2O2-induced cytotoxicity in rat PC12 cells assessed as increase in cell viability by MTT assay", "assay_type": "functional, cell-based", "method_in_brief": "(§1)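 PC12 cells exposed to 100 μM H2O2, with or without compound. Viability read by MTT reduction relative to control. Trolox 100 μM is the reference.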"}, "PC-12 [3]": {"tested_on": "PC-12", "experiment": "Neuroprotective activity against H2O2-induced cytotoxicity in rat PC12 cells assessed as increase in cell viability at 10 uM by MTT assay", "assay_type": "functional", "method_in_brief": "as §1"}, "[4]": {"experiment": "Metal chelating activity assessed as compound-Al3+ complex formation by measuring maximum absorption wavelength shifted from 444 nm to 468 nm by UV-Visible spectrophotometry", "method_in_brief": "(§2)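 UV-vis spectra recorded from 200 to 600 nm on a multimode reader. Metals tested as CuCl2, FeSO4, ZnCl2 and AlCl3.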"}, "[5]": {"target": "T1, Amyloid-beta precursor protein (Homo sapiens, UniProt P05067)", "T1 sequence (P05067 whole entry, the tested form may be a part)": "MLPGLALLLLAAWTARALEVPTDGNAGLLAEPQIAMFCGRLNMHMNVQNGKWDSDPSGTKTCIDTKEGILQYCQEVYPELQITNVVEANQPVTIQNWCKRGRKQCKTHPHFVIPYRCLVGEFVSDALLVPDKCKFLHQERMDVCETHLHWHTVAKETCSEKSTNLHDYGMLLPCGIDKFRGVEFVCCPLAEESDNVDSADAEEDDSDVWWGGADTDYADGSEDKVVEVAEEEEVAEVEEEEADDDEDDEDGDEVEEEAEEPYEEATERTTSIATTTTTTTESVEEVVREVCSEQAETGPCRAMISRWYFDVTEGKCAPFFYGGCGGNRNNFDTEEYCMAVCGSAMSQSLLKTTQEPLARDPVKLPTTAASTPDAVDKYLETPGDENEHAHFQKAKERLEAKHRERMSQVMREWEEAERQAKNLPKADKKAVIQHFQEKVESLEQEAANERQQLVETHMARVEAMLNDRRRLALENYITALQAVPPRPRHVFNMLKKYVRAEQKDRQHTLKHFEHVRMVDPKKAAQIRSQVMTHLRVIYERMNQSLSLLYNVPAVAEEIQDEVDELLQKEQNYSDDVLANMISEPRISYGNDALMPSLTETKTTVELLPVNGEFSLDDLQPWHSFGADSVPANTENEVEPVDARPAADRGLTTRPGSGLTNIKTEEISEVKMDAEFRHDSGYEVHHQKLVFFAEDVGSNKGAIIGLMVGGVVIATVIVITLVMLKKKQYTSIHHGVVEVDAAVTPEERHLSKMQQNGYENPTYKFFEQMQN", "experiment": "Inhibition of Cu2+ induced amyloid beta (1 to 42 residues) (unknown origin) aggregation at 25 uM by thioflavin-T fluorescence method relative to control"}, "[6]": {"target": "T1, Amyloid-beta precursor protein", "experiment": "Inhibition of self-induced amyloid beta (1 to 42) (unknown origin) assessed as reduction in fibril formation incubated for 24 hrs by transmission electron microscopy", "method_in_brief": "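Aβ1-42 at 25 μM incubated 24 h with or without compound at 25 μM. Samples imaged by transmission electron microscopy.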"}, "Homo sapiens": {"organism": "Homo sapiens", "experiment": "Selectivity index, ratio of IC50 for recombinant human MAO-A to IC50 for recombinant human MAO-B", "method_in_brief": "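Selectivity index taken as IC50(hMAO-A)/IC50(hMAO-B). IC50 values are mean ± SEM from three experiments.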"}, "Acetylcholinesterase [7]": {"target": "T2, Acetylcholinesterase (Electrophorus electricus, UniProt O42275)", "T2 sequence (O42275 whole entry)": "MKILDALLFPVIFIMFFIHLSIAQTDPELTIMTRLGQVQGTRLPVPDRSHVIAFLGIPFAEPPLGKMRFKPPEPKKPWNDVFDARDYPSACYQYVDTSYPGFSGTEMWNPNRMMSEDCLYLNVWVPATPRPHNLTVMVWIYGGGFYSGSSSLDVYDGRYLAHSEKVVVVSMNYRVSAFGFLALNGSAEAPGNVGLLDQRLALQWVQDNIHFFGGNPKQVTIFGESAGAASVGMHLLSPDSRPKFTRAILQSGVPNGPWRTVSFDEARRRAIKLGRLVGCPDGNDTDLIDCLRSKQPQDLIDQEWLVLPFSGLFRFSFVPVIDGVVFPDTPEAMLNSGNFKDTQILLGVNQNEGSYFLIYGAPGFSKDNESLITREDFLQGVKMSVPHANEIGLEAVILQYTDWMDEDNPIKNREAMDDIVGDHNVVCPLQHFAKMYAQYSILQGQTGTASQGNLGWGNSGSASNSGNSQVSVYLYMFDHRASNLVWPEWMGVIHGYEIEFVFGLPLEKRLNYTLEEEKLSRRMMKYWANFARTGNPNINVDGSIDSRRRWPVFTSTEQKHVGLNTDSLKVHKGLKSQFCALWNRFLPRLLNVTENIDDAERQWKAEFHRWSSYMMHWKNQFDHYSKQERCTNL", "experiment": "Mixed type inhibition of electric eel AChE by reciprocal Lineweaver-Burk plot analysis"}, "Acetylcholinesterase [8]": {"target": "T2, Acetylcholinesterase", "experiment": "Inhibition of electric eel AChE using acetylthiocholine iodide as substrate by Ellman's method"}, "[9]": {"target": "T1, Amyloid-beta precursor protein", "experiment": "Inhibition of self-induced amyloid beta (1 to 42) (unknown origin) aggregation by T-fluorescence assay relative to control", "conditions": "read-out: IC50", "method_in_brief": "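IC50 by ThT fluorescence (excitation 446 nm, emission 490 nm). Computed only where inhibition of self-induced Aβ1-42 aggregation at 25 μM exceeded 90%. Triplicate; mean of three independent experiments.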"}, "[10]": {"target": "Acetylcholinesterase (Electrophorus electricus) (UniProt O42275)", "sequence (O42275 24-633 limits assumed)": "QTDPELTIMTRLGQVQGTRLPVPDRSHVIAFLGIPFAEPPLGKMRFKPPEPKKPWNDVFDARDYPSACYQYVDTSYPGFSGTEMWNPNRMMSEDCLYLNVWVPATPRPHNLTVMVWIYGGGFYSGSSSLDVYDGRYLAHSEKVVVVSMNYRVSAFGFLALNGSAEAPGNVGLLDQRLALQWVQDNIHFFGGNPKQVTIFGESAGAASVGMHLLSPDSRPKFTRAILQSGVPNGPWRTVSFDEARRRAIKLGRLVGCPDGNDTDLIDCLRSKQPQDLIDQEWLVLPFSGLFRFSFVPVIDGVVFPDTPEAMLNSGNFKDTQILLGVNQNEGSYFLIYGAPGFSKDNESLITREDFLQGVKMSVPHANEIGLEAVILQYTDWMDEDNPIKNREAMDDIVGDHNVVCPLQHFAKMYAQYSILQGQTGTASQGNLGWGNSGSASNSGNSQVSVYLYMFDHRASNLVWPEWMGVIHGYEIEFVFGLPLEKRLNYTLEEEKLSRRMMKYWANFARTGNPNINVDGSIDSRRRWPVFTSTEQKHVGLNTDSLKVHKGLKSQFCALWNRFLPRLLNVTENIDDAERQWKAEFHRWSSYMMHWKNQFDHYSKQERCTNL", "experiment": "Mixed type inhibition of electric eel AChE assessed as increase in Km by reciprocal Lineweaver-Burk plot analysis", "conditions": "dose 0.5-2 µM"}, "[11]": {"target": "T3, Amine oxidase [flavin-containing] A (Homo sapiens, UniProt P21397)", "T3 sequence (P21397 whole entry)": "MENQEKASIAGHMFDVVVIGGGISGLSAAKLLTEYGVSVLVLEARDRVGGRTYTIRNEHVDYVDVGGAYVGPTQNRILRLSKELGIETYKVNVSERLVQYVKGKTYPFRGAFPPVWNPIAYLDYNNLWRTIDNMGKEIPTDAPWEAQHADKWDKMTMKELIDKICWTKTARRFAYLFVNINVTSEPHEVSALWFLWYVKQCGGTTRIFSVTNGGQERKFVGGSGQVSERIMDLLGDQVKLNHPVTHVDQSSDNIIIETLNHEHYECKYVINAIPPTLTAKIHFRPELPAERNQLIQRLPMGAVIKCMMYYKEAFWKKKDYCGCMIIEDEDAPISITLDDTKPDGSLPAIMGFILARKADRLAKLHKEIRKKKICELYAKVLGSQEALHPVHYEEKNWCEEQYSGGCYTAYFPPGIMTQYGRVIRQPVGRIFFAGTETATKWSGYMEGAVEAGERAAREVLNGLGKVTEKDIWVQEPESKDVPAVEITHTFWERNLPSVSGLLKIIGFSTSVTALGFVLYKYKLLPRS", "experiment": "Inhibition of human recombinant MAO-A by multimode plate reader assay"}, "PC-12 [12]": {"tested_on": "PC-12", "experiment": "Neuroprotective activity against H2O2-induced cytotoxicity in rat PC12 cells assessed as increase in cell viability at 1 uM by MTT assay", "assay_type": "functional", "method_in_brief": "as §1"}, "PC-12 [13]": {"tested_on": "PC-12", "experiment": "Neuroprotective activity against H2O2-induced cytotoxicity in rat PC12 cells assessed as increase in cell viability by LDH assay", "assay_type": "functional, cell-based", "method_in_brief": "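PC12 cells exposed to H2O2, with or without compound. Membrane damage read as LDH release into the supernatant. Trolox is the reference.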"}, "[14]": {"experiment": "Metal chelating activity assessed as compound Fe2+ complex formation by UV-Visible spectrophotometry", "method_in_brief": "as §2"}, "[15]": {"target": "T1, Amyloid-beta precursor protein", "experiment": "Disaggregation of self-induced amyloid beta (1 to 42) (unknown origin) at 25 uM measured by Thioflavin T based fluorometric assay relative to control"}, "[16]": {"target": "T4, Amine oxidase [flavin-containing] B (Homo sapiens, UniProt P27338)", "T4 sequence (P27338 whole entry)": "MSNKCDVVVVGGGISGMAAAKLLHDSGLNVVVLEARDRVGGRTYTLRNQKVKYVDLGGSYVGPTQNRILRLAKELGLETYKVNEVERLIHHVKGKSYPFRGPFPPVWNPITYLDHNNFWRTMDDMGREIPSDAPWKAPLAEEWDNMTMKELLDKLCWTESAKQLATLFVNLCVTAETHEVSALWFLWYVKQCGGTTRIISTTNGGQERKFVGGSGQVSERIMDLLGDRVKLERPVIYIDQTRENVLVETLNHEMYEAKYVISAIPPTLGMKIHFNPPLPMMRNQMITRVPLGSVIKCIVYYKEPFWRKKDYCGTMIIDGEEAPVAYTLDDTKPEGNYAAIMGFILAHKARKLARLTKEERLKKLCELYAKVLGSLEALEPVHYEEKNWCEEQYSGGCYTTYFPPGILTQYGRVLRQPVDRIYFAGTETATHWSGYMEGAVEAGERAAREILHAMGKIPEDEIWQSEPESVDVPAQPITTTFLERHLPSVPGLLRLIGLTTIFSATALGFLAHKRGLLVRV", "experiment": "Inhibition of human recombinant MAO-B by multimode plate reader assay"}, "[17]": {"target": "Acetylcholinesterase (Electrophorus electricus) (UniProt O42275)", "experiment": "Mixed type inhibition of electric eel AChE assessed as decrease in Vmax by reciprocal Lineweaver-Burk plot analysis", "conditions": "dose 0.5-2 µM"}, "[18]": {"experiment": "Acute toxicity in KM mouse assessed as mortality upto 1000 mg/kg,po administered as single dose measured for 14 days", "assay_type": "organism-based", "conditions": "in vivo, 336 h, time 14 day"}, "[19]": {"experiment": "Metal chelating activity assessed as compound-Cu2+ complex formation by measuring maximum absorption wavelength shifted from 444 nm to 460 nm by UV-Visible spectrophotometry", "method_in_brief": "as §2"}, "[20]": {"target": "T1, Amyloid-beta precursor protein", "experiment": "Disaggregation of Cu2+ induced amyloid beta (1 to 42 residues) (unknown origin) aggregation at 25 uM by thioflavin-T fluorescence method relative to control"}, "Butyrylcholinesterase": {"target": "Butyrylcholinesterase (Rattus norvegicus, UniProt Q9JKC1)", "sequence (Q9JKC1 whole entry)": "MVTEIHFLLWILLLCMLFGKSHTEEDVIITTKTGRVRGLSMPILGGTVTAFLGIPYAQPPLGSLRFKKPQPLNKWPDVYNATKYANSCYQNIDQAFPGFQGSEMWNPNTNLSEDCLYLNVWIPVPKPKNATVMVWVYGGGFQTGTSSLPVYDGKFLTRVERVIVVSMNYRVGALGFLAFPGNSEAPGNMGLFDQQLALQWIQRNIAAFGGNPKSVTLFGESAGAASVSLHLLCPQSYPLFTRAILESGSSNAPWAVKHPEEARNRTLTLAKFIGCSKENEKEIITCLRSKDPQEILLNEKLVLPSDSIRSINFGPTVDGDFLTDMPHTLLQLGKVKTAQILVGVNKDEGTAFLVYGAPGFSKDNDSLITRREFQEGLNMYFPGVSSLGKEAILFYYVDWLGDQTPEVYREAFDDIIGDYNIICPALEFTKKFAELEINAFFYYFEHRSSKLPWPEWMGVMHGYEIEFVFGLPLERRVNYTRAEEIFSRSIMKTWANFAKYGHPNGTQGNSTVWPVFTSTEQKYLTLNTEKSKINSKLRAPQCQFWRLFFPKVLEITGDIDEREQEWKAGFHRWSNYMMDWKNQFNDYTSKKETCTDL", "experiment": "Inhibition of rat serum BuChE by Ellman's method"}, "[21]": {"experiment": "Acute toxicity in KM mouse assessed as abnormal behavior upto 1000 mg/kg, po administered as single dose measured for 14 days", "assay_type": "organism-based", "conditions": "in vivo, 336 h, time 14 day", "method_in_brief": "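Kunming mice, n = 10 per group, fasted overnight with free access to water, given one oral dose of 67.5, 125, 250, 500 or 1000 mg/kg. Housed on a 12 h light/dark cycle at 20–22 °C, 40–70% relative humidity. Abnormal behaviour and mortality observed continuously for the first 4 h, intermittently over the next 24 h, then occasionally to 14 days.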"}}, "note": "pIC50, pKi: −log10 of the molar value. Calls of active or inactive are those of the source. The rule behind the calls is not given here.", "data": [{"smiles": "CCN(CCCCOc1ccc(C(=O)/C=C/c2ccc(N(C)C)cc2)c(O)c1)Cc1ccccc1N(C)C", "values": [{"measurement": "Activity", "setting": "[1]", "result": 2.1}, {"measurement": "Activity", "setting": "PC-12 [2]", "result": "Dose-Dependent Effect"}, {"measurement": "Activity", "setting": "PC-12 [3]", "result": 88.1, "unit": "%"}, {"measurement": "Activity", "setting": "[4]", "result": "Active"}, {"measurement": "inhibition", "setting": "[5]", "result": 95.3, "unit": "%"}, {"measurement": "Activity", "setting": "[6]", "result": "inactive"}, {"measurement": "Selectivity Index", "setting": "Homo sapiens", "result": 18.4}, {"measurement": "pKi", "setting": "Acetylcholinesterase [7]", "result": 6.30}, {"measurement": "pIC50", "setting": "Acetylcholinesterase [8]", "result": 6.16}, {"measurement": "pIC50", "setting": "[9]", "result": 6.06}, {"measurement": "inhibition", "setting": "[10]", "result": "Active"}, {"measurement": "pIC50", "setting": "[11]", "result": 4.74}, {"measurement": "Activity", "setting": "PC-12 [12]", "result": 70.9, "unit": "%"}, {"measurement": "Activity", "setting": "PC-12 [13]", "result": "Active"}, {"measurement": "Activity", "setting": "[14]", "result": "inactive"}, {"measurement": "Activity", "setting": "[15]", "result": 95.1, "unit": "%"}, {"measurement": "pIC50", "setting": "[16]", "result": 6.00}, {"measurement": "inhibition", "setting": "[17]", "result": "Active"}, {"measurement": "Activity", "setting": "[18]", "result": "Non-Toxic"}, {"measurement": "Activity", "setting": "[19]", "result": "Active"}, {"measurement": "Activity", "setting": "[20]", "result": 88.1, "unit": "%"}, {"measurement": "pIC50", "setting": "Butyrylcholinesterase", "result": 3.63}, {"measurement": "Activity", "setting": "[21]", "result": "Non-Toxic"}]}]}
